Measurements reported in ChEMBL document CHEMBL4011638, “Semisynthetic Flavone-Derived Antimicrobials with Therapeutic Potential against Methicillin-Resistant Staphylococcus aureus (MRSA)” (J Med Chem, 2017).
Values after ≈ are worked out from the molar mass of the structure shown. Active and inactive are the calls of the source. The rule behind the calls is not given here.

Legend:
Staphylococcus aureus [1] = experiment: Antibacterial activity against methicillin-resistant Staphylococcus aureus DM 9808R after 24 hrs by broth microdilution method; format: functional
How it was run: (§1)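 Broth microdilution per CLSI in cation-adjusted Mueller−Hinton broth, in tubes. Compounds dissolved in H2O or DMF, then diluted in PBS to 1000 μg/mL stocks. Serial 2-fold dilutions were made, with final DMF 2.5%. Organisms were grown on TSA at 35 °C for 20 h and adjusted to ~5× 10^5 CFU/mL. Tubes were incubated at 35 °C for 24 h. MIC was the lowest concentration with no visible growth versus control. Biological replicates.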

Staphylococcus aureus [2] = experiment: Antibacterial activity against Staphylococcus aureus DM4001R after 24 hrs by broth microdilution method; format: functional; how it was run: as §1
Staphylococcus aureus [3] = experiment: Antibacterial activity against methicillin-resistant Staphylococcus aureus DM 21455 after 24 hrs by broth microdilution method; format: functional; details: DM 21455, 24 h; how it was run: as §1
Bacillus cereus = experiment: Antibacterial activity against Bacillus cereus ATCC 11778 after 24 hrs by broth microdilution method; format: functional; details: ATCC 11778, 24 h
How it was run: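 MIC by CLSI broth microdilution in cation-adjusted Mueller–Hinton broth, tubes. Compounds in H2O or DMF, diluted in PBS to 1000 μg/mL stocks, then serial 2-fold dilutions (final DMF 2.5%). Inoculum ~5×10^5 CFU/mL from TSA plates grown 35 °C 20 h. Incubation 35 °C 24 h; MIC = no visible growth vs control. Biological replicates.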

Staphylococcus aureus [4] = experiment: Antibacterial activity against methicillin-sensitive Staphylococcus aureus DM4583R after 24 hrs by broth microdilution method; format: functional; how it was run: as §1
Staphylococcus aureus [5] = experiment: Antibacterial activity against methicillin-sensitive Staphylococcus aureus DM4400R after 24 hrs by broth microdilution method; format: functional; how it was run: as §1
Staphylococcus aureus [6] = experiment: Antibacterial activity against methicillin-sensitive Staphylococcus aureus DM4299 after 24 hrs by broth microdilution method; format: functional; details: DM4299, 24 h; how it was run: as §1
Staphylococcus aureus [7] = experiment: Antibacterial activity against methicillin-sensitive Staphylococcus aureus ATCC 29213 after 24 hrs by broth microdilution method; format: functional; details: ATCC 29213, 24 h; how it was run: as §1
Staphylococcus aureus [8] = experiment: Antibacterial activity against methicillin-sensitive Staphylococcus aureus ATCC 6538 after 24 hrs by broth microdilution method; format: functional; details: ATCC 6538, 24 h; how it was run: as §1
Staphylococcus aureus [9] = experiment: Antibacterial activity against methicillin-sensitive Staphylococcus aureus ATCC 29737 after 24 hrs by broth microdilution method; format: functional; details: ATCC 29737, 24 h; how it was run: as §1
Staphylococcus aureus [10] = experiment: Antibacterial activity against methicillin-resistant Staphylococcus aureus DB6506 after 24 hrs by broth microdilution method; format: functional; details: DB6506, 24 h; how it was run: as §1
Staphylococcus aureus [11] = experiment: Antibacterial activity against methicillin-resistant Staphylococcus aureus DB68004 after 24 hrs by broth microdilution method; format: functional; details: DB68004, 24 h; how it was run: as §1
Staphylococcus aureus [12] = experiment: Antibacterial activity against methicillin-resistant Staphylococcus aureus DB57964 after 24 hrs by broth microdilution method; format: functional; details: DB57964, 24 h; how it was run: as §1
Staphylococcus aureus [13] = experiment: Antibacterial activity against methicillin-resistant Staphylococcus aureus ATCC 43300 after 24 hrs by broth microdilution method; format: functional; details: ATCC 43300, 24 h; how it was run: as §1
Staphylococcus aureus [14] = experiment: Antibacterial activity against methicillin-resistant Staphylococcus aureus ATCC 700699 after 24 hrs by broth microdilution method; format: functional; details: ATCC 700699, 24 h; how it was run: as §1
Staphylococcus aureus [15] = experiment: Antibacterial activity against methicillin-resistant Staphylococcus aureus BAA-38 after 24 hrs by broth microdilution method; format: functional; details: BAA-38, 24 h; how it was run: as §1
[16] = Ratio of HC50 for New Zealand white rabbit RBC to MIC for methicillin-sensitive Staphylococcus aureus DM4583R
How it was run: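 HC50 measured on fresh New Zealand white rabbit RBCs, washed three times in PBS, at 4% v/v final. Cells were incubated with 2-fold serial dilutions (DMF final 0.5%) at 37 °C for 1 h, then centrifuged. Supernatant absorbance was read at 576 nm, with PBS as 0% and 2% Triton X-100 as 100% lysis. HC50 is the concentration lysing 50% of cells, divided by MIC from broth microdilution.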

Staphylococcus aureus [17] = experiment: Induction of plasma membrane permeability in methicillin-resistant Staphylococcus aureus DM9808R assessed as increase in fluorescence intensity at 12.5 ug/ml measured every 1 sec for 50 mins by SYTOX green dye based fluorimetric assay; format: functional
How it was run: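 Exponential-phase MRSA DM9808R grown on TSA, washed twice and resuspended in PBS (10 mM, pH 7) to OD600 0.2. Cells were loaded with 0.3 μM SYTOX Green in the dark until fluorescence stabilized. Test samples were then added (final DMF 0.5%). Fluorescence at ex 504/em 523 nm was recorded every 1 s for 50 min. Biological replicates.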

Lipid bilayer = experiment: Membrane permeabilization activity in DOPE/DOPG large unilamellar liposomes assessed as leakage of calcein at 1:4 to 1:8 compound to lipid ratio by fluorescence assay
Staphylococcus aureus [18] = experiment: Ratio of MIC for Staphylococcus aureus ATCC 29213 after […] passages to MIC for Staphylococcus aureus ATCC 29213; format: functional
How it was run: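 Serial passage. Initial MIC was determined against S. aureus ATCC29213 by broth microdilution. Bacteria from duplicate tubes at 0.5× MIC were diluted to ~5 × 10^5 CFU/mL for the next MIC round. Each round was incubated at 35 °C for 24 h and the fold increase in MIC recorded. Gatifloxacin and norfloxacin served as comparators. Repeated for 17 passages, biological replicates.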

Compound	MIC (Staphylococcus aureus [1])	MIC (Staphylococcus aureus [2])	MIC (Staphylococcus aureus [3])	MIC (Bacillus cereus)	MIC (Staphylococcus aureus [4]) [µg/mL]	MIC (Staphylococcus aureus [5]) [µg/mL]	MIC (Staphylococcus aureus [6]) [µg/mL]	MIC (Staphylococcus aureus [7]) [µg/mL]	MIC (Staphylococcus aureus [8]) [µg/mL]	MIC (Staphylococcus aureus [9]) [µg/mL]	MIC (Staphylococcus aureus [10]) [µg/mL]	MIC (Staphylococcus aureus [11]) [µg/mL]	MIC (Staphylococcus aureus [12]) [µg/mL]	MIC (Staphylococcus aureus [13]) [µg/mL]	MIC (Staphylococcus aureus [14]) [µg/mL]	MIC (Staphylococcus aureus [15]) [µg/mL]	Ratio [16]	also measured
COC(=O)[C@H](CCCNC(=N)N)NC(=O)[C@H](CCCNC(=N)N)NC(=O)COc1cc(O)c2c(=O)c(OCC(=O)N[C@@H](CCCNC(=N)N)C(=O)N[C@@H](CCCNC(=N)N)C(=O)OC)c(-c3ccc(OC)cc3)oc2c1CC=C(C)C	5.5 µM	5.5 µM	11 µM	11 µM	–	–	–	–	–	–	–	–	–	–	–	–	–	–
N=C(N)NCCCCC(=O)Nc1cc(C(F)(F)F)cc(NC(=O)c2cc(C(=O)Nc3cc(C(F)(F)F)cc(NC(=O)CCCCNC(=N)N)c3O[C@@H]3CCNC3)ncn2)c1O[C@@H]1CCNC1 [BRILACIDIN]	–	–	–	–	1 (≈ 1.07 µM)	1 (≈ 1.07 µM)	1 (≈ 1.07 µM)	1 (≈ 1.07 µM)	1 (≈ 1.07 µM)	1 (≈ 1.07 µM)	1 (≈ 1.07 µM)	1 (≈ 1.07 µM)	1 (≈ 1.07 µM)	1 (≈ 1.07 µM)	1 (≈ 1.07 µM)	1 (≈ 1.07 µM)	558	–
CCN(CC)CCCCCCOc1cc(O)c2c(=O)c(OCCCCCCN(CC)CC)c(-c3ccc(OC)cc3)oc2c1CC=C(C)C	3.13 µg/mL	6.25 µg/mL	3.13 µg/mL	12.5 µg/mL	–	–	–	–	–	–	–	–	–	–	–	–	–	–
COC(=O)[C@H](CCCCN)NC(=O)COc1cc(O)c2c(=O)c(OCC(=O)N[C@@H](CCCCN)C(=O)OC)c(-c3ccc(OC)cc3)oc2c1CC=C(C)C	32.5 µM	32.5 µM	32.5 µM	32.5 µM	–	–	–	–	–	–	–	–	–	–	–	–	–	Activity (Staphylococcus aureus [17]): Active; Activity (Lipid bilayer): 30%
H-GIGKFLKKAKKFGKAFVKILKK-OH	–	–	–	–	16 to 64	16 to 64	16 to 64	16 to 64	16 to 64	16 to 64	16 to 64	16 to 64	16 to 64	16 to 64	16 to 64	16 to 64	2 to 8	–
COc1c(N2CCNC(C)C2)c(F)cc2c(=O)c(C(=O)O)cn(C3CC3)c12 (centres undefined) [GATIFLOXACIN]	–	–	–	–	–	–	–	–	–	–	–	–	–	–	–	–	–	Ratio (Staphylococcus aureus [18]): 64
CCN(CC)CCOc1cc(O)c2c(=O)c(OCCN(CC)CC)c(-c3ccc(OC)cc3)oc2c1CC=C(C)C	> 50 µg/mL	50 µg/mL	50 µg/mL	> 50 µg/mL	–	–	–	–	–	–	–	–	–	–	–	–	–	–
COc1ccc(-c2oc3c(CC=C(C)C)c(O)cc(O)c3c(=O)c2O)cc1 [ICARITIN]	50 µg/mL	50 µg/mL	50 µg/mL	136 µM	50 (≈ 136 µM)	50 (≈ 136 µM)	50 (≈ 136 µM)	50 (≈ 136 µM)	50 (≈ 136 µM)	50 (≈ 136 µM)	50 (≈ 136 µM)	50 (≈ 136 µM)	50 (≈ 136 µM)	50 (≈ 136 µM)	50 (≈ 136 µM)	50 (≈ 136 µM)	> 8	Activity (Staphylococcus aureus [17]): inactive; Activity (Lipid bilayer): < 5%
CCn1cc(C(=O)O)c(=O)c2cc(F)c(N3CCNCC3)cc21 [NORFLOXACIN]	–	–	–	–	–	–	–	–	–	–	–	–	–	–	–	–	–	Ratio (Staphylococcus aureus [18]): 128
COC(=O)[C@H](CCCNC(=N)N)NC(=O)COc1cc(O)c2c(=O)c(O)c(-c3ccc(OC)cc3)oc2c1CC=C(C)C	5.2 µM	5.2 µM	10.4 µM	10.4 µM	–	–	–	–	–	–	–	–	–	–	–	–	–	–
